From ChEMBL document CHEMBL1255290, “Characterization of a novel human immunodeficiency virus type 1 protease inhibitor, A-790742” (Antimicrob Agents Chemother, 2008)

How the values were obtained:
[1] = tested on: Human immunodeficiency virus 1; test: Antiviral activity against HIV1 isolate 3 infected in human MT4 cells obtained from protease inhibitor-resistant patient harboring protease L10I, E35D, N37D, […], I54V, L63P, A71V, T74P, I84V, L90M, I93L mutation derived from viral passages with Lopinavir assessed as reduction in viral cytopathogenicity treated 1 hr post infection measured 5 days post infection by MTT assay relative to wild type …; type: functional
[2] = tested on: Human immunodeficiency virus 1; test: Antiviral activity against HIV1 B26 infected in human MT4 cells harboring protease L33F, K45I, M46I, I50V, I54V, A71V, and V82F mutation derived from viral passages with Lopinavir assessed as reduction in viral cytopathogenicity treated 1 hr post infection measured 5 days post infection by MTT assay; type: functional, organism-based; conditions: Human immunodeficiency virus 1, B26, MT4
In short: (§1)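 For the assay, 10⁶ MT-4 cells were infected at MOI 0.003, washed after 1 h, and plated at 10⁴ cells/well with eight serial compound dilutions in triplicate (0.5% DMSO final). MTT cytopathic read-out at day 5; EC50 from dose-response fitting.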

[3] = tested on: Human immunodeficiency virus 1; test: Antiviral activity against HIV1 pNL4-3 infected in human MT4 cells derived from 15 viral passages with 560 nM A-790742 harboring protease L33L/F, K45I, V82L, I84V mutation assessed as reduction in viral cytopathogenicity treated 1 hr post infection measured 5 days post infection by MTT assay relative to wild type HIV1 pNL4-3; type: functional
In short: (§2)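 Selection: MT-4 cells infected with parental pNL4-3 or RF (MOI 0.003, 2 h), then passaged under rising selecting drug whenever supernatant p24 (ELISA) exceeded 10 ng/ml. Passage viruses titred by TCID50 (Spearman-Karber). Assay: 10^6 MT-4 cells infected at MOI 0.003 for 1 h, washed, and seeded at 10^4 cells/well with eight serial dilutions, triplicate, 0.5% DMSO final. Day-5 MTT read-out; EC50 fold-change versus parental wild type.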

[4] = tested on: Human immunodeficiency virus 1; test: Antiviral activity against HIV1 pNL4-3 infected in human MT4 cells derived from 18 viral passages with 900 nM A-790742 harboring protease L33F, K45I, A71A/V, V77V/I, V82L, I84V mutation assessed as reduction in viral cytopathogenicity treated 1 hr post infection measured 5 days post infection by MTT assay relative to wild type HIV1 pNL4-3; type: functional
In short: as §2

[5] = tested on: Human immunodeficiency virus 1; test: Antiviral activity against HIV1 isolate 11 infected in human MT4 cells obtained from protease inhibitor-resistant patient harboring protease L10I, I15V, K20R, E21Q, E35D, M36I, N37D, R41K, M46L, I54V, I62V, L63P, A71V, T74D, P79A, V82T, I84V, I85V, L90M, I93L mutation derived from viral passages with Lopinavir assessed as reduction in viral cytopathogenicity treated 1 hr post infection measured …; type: functional
[6] = tested on: Human immunodeficiency virus 1; test: Antiviral activity against HIV1 RF infected in human MT4 cells derived from 6 viral passages with 16 nM A-790742 harboring wild-type protease assessed as reduction in viral cytopathogenicity treated 1 hr post infection measured 5 days post infection by MTT assay relative to wild type HIV1 RF; type: functional
In short: as §2

[7] = tested on: Human immunodeficiency virus 1; test: Antiviral activity against HIV1 isolate 6 infected in human MT4 cells obtained from protease inhibitor-resistant patient harboring protease L10I, L24I, M46I, I54V, K55R, Q58E, L63P, I64V, A71V, V82A, T91A mutation derived from viral passages with Lopinavir assessed as reduction in viral cytopathogenicity treated 1 hr post infection measured 5 days post infection by MTT assay relative to wild type …; type: functional
[8] = tested on: Human immunodeficiency virus 1; test: Antiviral activity against HIV1 RF infected in human MT4 cells derived from 8 viral passages with 52 nM A-790742 harboring protease V75I mutation assessed as reduction in viral cytopathogenicity treated 1 hr post infection measured 5 days post infection by MTT assay relative to wild type HIV1 RF; type: functional
In short: as §2

[9] = tested on: Human immunodeficiency virus 1; test: Antiviral activity against HIV1 isolate 12 infected in human MT4 cells obtained from protease inhibitor-resistant patient harboring protease L10I, I13V, K20I, E35D, M36I, M46I, I50V, I54V, R57K, I62V, L63P, A71V, V82A, L89V, L90M, Q92K mutation derived from viral passages with Lopinavir assessed as reduction in viral cytopathogenicity treated 1 hr post infection measured 5 days post infection by …; type: functional
[10] = tested on: Human immunodeficiency virus 1; test: Antiviral activity against HIV1 clone1 infected in HEK293 cells harboring A-790742-selected protease I84V mutation assessed as reduction in viral replication by luciferase reporter gene assay relative to wild type HIV1 pNL4-3; type: functional
In short: (§3)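 Single-cycle assay: HEK-293 cells were cotransfected with luciferase-reporter HIV-1 protease clones plus a VSV-G expression vector. After 4 h, cells were replated at 2 × 10⁴/well over serial inhibitor dilutions in triplicate. Pseudovirus collected at 48 h infected fresh HEK-293 (10⁴/well). Luciferase read 48 h later gave % inhibition versus untreated and EC50. Fold change against WT pNL4-3-Luc (clones 1-4) or RF-Luc (clone 5) is the mean of three experiments.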

[11] = tested on: Human immunodeficiency virus 1; test: Antiviral activity against HIV1 pNL4-3 infected in human MT4 cells derived from 8 viral passages with 50 nM A-790742 harboring protease V82V/L, I84V mutation assessed as reduction in viral cytopathogenicity treated 1 hr post infection measured 5 days post infection by MTT assay relative to wild type HIV1 pNL4-3; type: functional
In short: as §2

[12] = tested on: Human immunodeficiency virus 1; test: Antiviral activity against HIV1 P9 infected in human MT4 cells derived from viral passages with A-790742 harboring protease V82V/L and I84V mutation assessed as reduction in viral cytopathogenicity treated 1 hr post infection measured 5 days post infection by MTT assay relative to wild type HIV1 pNL4-3; type: functional
In short: as §1

[13] = tested on: Human immunodeficiency virus 1; test: Antiviral activity against HIV1 isolate 10 infected in human MT4 cells obtained from protease inhibitor-resistant patient harboring protease L10I, I13V, K20R, L33F, E35D, M36I, N37D, I54L, Q58E, I62V, L63P, A71V, V82A, I84V, L90M mutation derived from viral passages with Lopinavir assessed as reduction in viral cytopathogenicity treated 1 hr post infection measured 5 days post infection by MTT …; type: functional
[14] = tested on: Human immunodeficiency virus 1; test: Antiviral activity against HIV1 A17 infected in human MT4 cells harboring protease L10F, V32I, M46I, I47V, Q58E, and I84V mutation derived from viral passages with Lopinavir assessed as reduction in viral cytopathogenicity treated 1 hr post infection measured 5 days post infection by MTT assay; type: functional, organism-based; conditions: Human immunodeficiency virus 1, A17, MT4
In short: as §1

[15] = tested on: Human immunodeficiency virus 1; test: Antiviral activity against HIV1 pNL4-3 infected in human MT4 cells derived from 10 viral passages with 140 nM A-790742 harboring protease V82V/L and I84V mutation assessed as reduction in viral cytopathogenicity treated 1 hr post infection measured 5 days post infection by MTT assay relative to wild type HIV1 pNL4-3; type: functional
In short: as §2

[16] = tested on: Human immunodeficiency virus 1; test: Antiviral activity against HIV1 isolate 13 infected in human MT4 cells obtained from protease inhibitor-resistant patient harboring protease L10I, K14R, L33F, E34Q, R41K, K45R, M46I, I50V, K55R, L63P, A71V, G73T, V77I, V82A, L90M, I93L mutation derived from viral passages with Lopinavir assessed as reduction in viral cytopathogenicity treated 1 hr post infection measured 5 days post infection by …; type: functional
[17] = tested on: Human immunodeficiency virus 1; test: Antiviral activity against HIV1 pNL4-3 infected in human MT4 cells derived from 6 viral passages with 16 nM A-790742 harboring protease I84V mutation assessed as reduction in viral cytopathogenicity treated 1 hr post infection measured 5 days post infection by MTT assay relative to wild type HIV1 pNL4-3; type: functional
In short: as §2

[18] = tested on: Human immunodeficiency virus 1; test: Antiviral activity against HIV1 isolate 5 infected in human MT4 cells obtained from protease inhibitor-resistant patient harboring protease L10F, I15V, M46I, L63P, A71V, I72L, V82T, I84V, I85V, L90M mutation derived from viral passages with Lopinavir assessed as reduction in viral cytopathogenicity treated 1 hr post infection measured 5 days post infection by MTT assay relative to wild type HIV1 …; type: functional
[19] = tested on: Human immunodeficiency virus 1; test: Antiviral activity against HIV1 clone4 infected in HEK293 cells harboring A-790742-selected protease L33F, A71V, G73S, V77I, V82L, and I84V mutation assessed as reduction in viral replication by luciferase reporter gene assay relative to wild type HIV1 pNL4-3; type: functional
In short: as §3

[20] = tested on: Human immunodeficiency virus 1; test: Antiviral activity against HIV1 clone2 infected in HEK293 cells harboring A-790742-selected protease V82L mutation assessed as reduction in viral replication by luciferase reporter gene assay relative to wild type HIV1 pNL4-3; type: functional
In short: as §3

[21] = tested on: Human immunodeficiency virus 1; test: Antiviral activity against HIV1 pNL4-3 infected in human MT4 cells derived from 5 viral passages with 12 nM A-790742 harboring protease I84V mutation assessed as reduction in viral cytopathogenicity treated 1 hr post infection measured 5 days post infection by MTT assay relative to wild type HIV1 pNL4-3; type: functional
In short: as §2

[22] = tested on: Human immunodeficiency virus 1; test: Antiviral activity against HIV1 isolate 7 infected in human MT4 cells obtained from protease inhibitor-resistant patient harboring protease L10I, M46M/L, G48V, I54V, L63P, A71V, I72M, V77I, V82A, L90M, I93L mutation derived from viral passages with Lopinavir assessed as reduction in viral cytopathogenicity treated 1 hr post infection measured 5 days post infection by MTT assay relative to wild …; type: functional
[23] = tested on: Human immunodeficiency virus 1; test: Antiviral activity against HIV1 pNL4-3 infected in human MT4 cells derived from 7 viral passages with 32 nM A-790742 harboring protease I84V mutation assessed as reduction in viral cytopathogenicity treated 1 hr post infection measured 5 days post infection by MTT assay relative to wild type HIV1 pNL4-3; type: functional
In short: as §2

[24] = tested on: Human immunodeficiency virus 1; test: Antiviral activity against HIV1 isolate 9 infected in human MT4 cells obtained from protease inhibitor-resistant patient harboring protease L10I, I15I/V, K20R, L33F, E35D, M36I, N37D, R41K, K43I, M46I, I54V, I62V, L63P, A71T, I72T, V82A, I84V, L90M, I93L mutation derived from viral passages with Lopinavir assessed as reduction in viral cytopathogenicity treated 1 hr post infection measured 5 days …; type: functional
[25] = tested on: Human immunodeficiency virus 1; test: Antiviral activity against wild-type HIV1 RF infected in human MT4 cells assessed as reduction in viral cytopathogenicity treated 1 hr post infection measured 5 days post infection in absence of human serum by MTT assay; type: functional, organism-based; conditions: Human immunodeficiency virus 1, RF
In short: as §1

SMILES: COC(=O)N[C@H](C(=O)N[C@H](Cc1ccc(-c2ccccn2)cc1)C[C@H](O)[C@H](Cc1ccccc1)NC(=O)[C@@H](N1CCN(Cc2cccc(C(C)(C)O)n2)C1=O)C(C)(C)C)C(C)(C)C
- Ratio EC50 [1]: 33
- EC50 [2]: 22 nM
- Ratio EC50 [3]: 186.7
- Ratio EC50 [4]: 300
- Ratio EC50 [5]: 11
- Ratio EC50 [6]: 3.2
- Ratio EC50 [7]: 1
- Ratio EC50 [8]: 10.4
- Ratio EC50 [9]: 1
- Ratio EC50 [10]: 2
- Ratio EC50 [11]: 16.7
- Ratio EC50 [12]: 13
- Ratio EC50 [13]: 10
- EC50 [14]: 10 nM
- Ratio EC50 [15]: 46.7
- Ratio EC50 [16]: 2
- Ratio EC50 [17]: 5.3
- Ratio EC50 [18]: 2
- Ratio EC50 [19]: 158
- Ratio EC50 [20]: 22
- Ratio EC50 [21]: 4
- Ratio EC50 [22]: 2
- Ratio EC50 [23]: 10.7
- Ratio EC50 [24]: 6
- EC50 [25]: 5 nM
